Legend:
Homo sapiens [1] = species on record: Homo sapiens; assay: Selectivity for human A2B receptor over human A3 receptor
Adenosine receptor A2a = Adenosine receptor A2a (Homo sapiens, UniProt P29274); assay: Displacement of [3H]ZM241385 from human A2A receptor expressed in HEK293 cell membranes
Procedure, shortened: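 A2A affinity by competition with 3H-ZM241385 (2 nM) for binding sites in membranes from HEK-A2A cells.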

Adenosine receptor A1 = biological target: T1, Adenosine receptor A1 (Homo sapiens, UniProt P30542); assay: Displacement of [3H]-CPX from human A1 receptor expressed in CHO cell membranes
T1 sequence (P30542 whole entry): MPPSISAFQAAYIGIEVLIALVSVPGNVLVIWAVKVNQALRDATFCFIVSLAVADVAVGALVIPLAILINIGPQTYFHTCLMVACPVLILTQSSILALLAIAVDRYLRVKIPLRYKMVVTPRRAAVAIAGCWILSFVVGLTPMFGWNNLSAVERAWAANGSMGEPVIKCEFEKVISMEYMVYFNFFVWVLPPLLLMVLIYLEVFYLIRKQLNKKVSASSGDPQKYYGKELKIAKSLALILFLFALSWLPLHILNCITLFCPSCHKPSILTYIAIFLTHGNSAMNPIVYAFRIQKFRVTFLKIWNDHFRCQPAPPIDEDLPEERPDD
Procedure, shortened: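 Competitive binding on membranes prepared from A1-expressing CHO cells, radioligand 3H-CPX at 0.5 nM.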

Adenosine receptor A3 = biological target: T2, Adenosine receptor A3 (Homo sapiens, UniProt P0DMS8); assay: Displacement of [125I]-AB-MECA from human A3 receptor expressed in CHO cells; type: cell-based
T2 sequence (P0DMS8 whole entry): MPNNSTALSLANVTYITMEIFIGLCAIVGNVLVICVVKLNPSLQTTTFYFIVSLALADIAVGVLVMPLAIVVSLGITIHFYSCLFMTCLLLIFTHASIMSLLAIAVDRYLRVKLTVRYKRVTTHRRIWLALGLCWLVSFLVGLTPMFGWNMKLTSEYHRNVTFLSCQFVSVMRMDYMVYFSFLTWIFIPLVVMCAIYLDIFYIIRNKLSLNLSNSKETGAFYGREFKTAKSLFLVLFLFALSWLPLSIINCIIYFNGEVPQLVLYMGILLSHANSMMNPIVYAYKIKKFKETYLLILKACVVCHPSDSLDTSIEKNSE
Procedure, shortened: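 A3 binding: competition for sites labeled by 125I-AB-MECA using CHO cells expressing the A3 receptor.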

Adenosine receptor A2b = biological target: T3, Adenosine receptor A2b (Homo sapiens, UniProt P29275); assay: Displacement of [3H]-ZM241385 from human A2B receptor expressed in HEK293 cell membranes
T3 sequence (P29275 whole entry): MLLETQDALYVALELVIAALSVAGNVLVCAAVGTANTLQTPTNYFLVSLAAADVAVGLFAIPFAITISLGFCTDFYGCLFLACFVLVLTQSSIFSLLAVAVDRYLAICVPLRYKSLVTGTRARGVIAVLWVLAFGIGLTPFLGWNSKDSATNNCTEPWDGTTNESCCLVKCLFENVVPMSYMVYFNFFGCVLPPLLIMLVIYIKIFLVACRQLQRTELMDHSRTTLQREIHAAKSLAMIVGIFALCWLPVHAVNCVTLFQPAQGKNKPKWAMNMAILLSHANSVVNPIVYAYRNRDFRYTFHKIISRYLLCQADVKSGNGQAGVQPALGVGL
Procedure, shortened: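 Membranes from HEK cells expressing A2B; binding sites labeled with 3H-ZM241385 at 14 nM and displaced competitively.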

Homo sapiens [2] = species on record: Homo sapiens; assay: Selectivity for human A2B receptor over human A2A receptor
Homo sapiens [3] = species on record: Homo sapiens; assay: Selectivity for human A2B receptor over human A1 receptor

Sequence of Adenosine receptor A2a (P29274 whole entry): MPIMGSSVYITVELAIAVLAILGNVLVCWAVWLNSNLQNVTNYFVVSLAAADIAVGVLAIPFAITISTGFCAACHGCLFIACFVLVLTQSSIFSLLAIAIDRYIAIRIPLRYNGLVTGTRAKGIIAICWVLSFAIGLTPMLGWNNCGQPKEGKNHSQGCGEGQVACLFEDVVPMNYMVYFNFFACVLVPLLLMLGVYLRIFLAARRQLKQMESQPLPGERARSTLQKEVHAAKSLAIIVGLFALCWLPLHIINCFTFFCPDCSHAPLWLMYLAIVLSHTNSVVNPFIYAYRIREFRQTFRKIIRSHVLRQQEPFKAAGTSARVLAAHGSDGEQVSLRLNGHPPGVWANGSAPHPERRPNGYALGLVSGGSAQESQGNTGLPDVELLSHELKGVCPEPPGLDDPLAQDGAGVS

| Ratio Ki (Homo sapiens [1]) | Ki (Adenosine receptor A2a) [nM] | Ki (Adenosine receptor A1) [nM] | Ki (Adenosine receptor A3) [nM] | Ki (Adenosine receptor A2b) [nM] | Ratio Ki (Homo sapiens [2]) | Ratio Ki (Homo sapiens [3]) | SMILES |
| --- | --- | --- | --- | --- | --- | --- | --- |
|  | 100 | 210 |  | 5 | 20 | 42 | O=c1[nH]c2nc(-c3cnn(Cc4cccc(F)c4)c3)[nH]c2c(=O)n1CC1CC1 |
|  |  |  |  | > 6000 |  |  | CCCn1c(=O)[nH]c(=O)c2[nH]c(-c3cnn(Cc4ccccc4)c3)nc21 |
|  |  |  |  | > 6000 |  |  | CC(C)Cn1c(=O)[nH]c(=O)c2[nH]c(-c3cnn(Cc4ccccc4)c3)nc21 |
|  |  |  |  | > 6000 |  |  | O=c1[nH]c2nc(-c3cnn(Cc4ccccc4)c3)[nH]c2c(=O)n1Cc1ccccc1 |
| 300 | > 5000 | > 6000 | 1000 | 3 | > 1600 | > 2000 | O=c1[nH]c2nc(-c3cnn(Cc4cccc(C(F)(F)F)c4)c3)[nH]c2c(=O)n1CC1CC1 |
| 30 | 2760 | 3290 | 180 | 6 | 460 | 550 | O=c1[nH]c2nc(-c3cnn(Cc4ccccc4)c3)[nH]c2c(=O)n1CC1CC1 |
| 10 | > 5000 | 1600 | 120 | 13 | > 380 | 120 | CCCn1c(=O)[nH]c2nc(-c3cnn(Cc4ccccc4)c3)[nH]c2c1=O |
| 90 | > 5000 | > 6000 | 1100 | 13 | > 380 | > 460 | CC(C)Cn1c(=O)[nH]c2nc(-c3cnn(Cc4ccccc4)c3)[nH]c2c1=O |
| 30 | > 5000 | > 6000 | 2120 | 73 | > 70 | > 80 | CCn1c(=O)[nH]c2nc(-c3cnn(Cc4cccc(F)c4)c3)[nH]c2c1=O |
|  |  |  |  | > 6000 |  |  | CCn1c(=O)[nH]c(=O)c2[nH]c(-c3cnn(Cc4ccccc4)c3)nc21 |
| 40 | 3800 | 5600 | 1500 | 37 | 100 | 150 | CCn1c(=O)[nH]c2nc(-c3cnn(Cc4ccccc4)c3)[nH]c2c1=O |
|  |  |  |  | > 6000 |  |  | Cn1c(=O)[nH]c(=O)c2[nH]c(-c3cnn(Cc4ccccc4)c3)nc21 |
| > 190 | > 5000 | > 6000 | > 9000 | 48 | > 100 | > 120 | O=c1[nH]c2nc(-c3cnn(Cc4noc(-c5ccc(Cl)cc5)n4)c3)[nH]c2c(=O)n1CC1CC1 |
| 3 | 3400 | 5100 | 110 | 34 | 100 | 150 | CCCCn1c(=O)[nH]c2nc(-c3cnn(Cc4ccccc4)c3)[nH]c2c1=O |

Second part, the molecule before the results:

| SMILES | Ratio Ki (Homo sapiens [1]) | Ki (Adenosine receptor A2a) [nM] | Ki (Adenosine receptor A1) [nM] | Ki (Adenosine receptor A3) [nM] | Ki (Adenosine receptor A2b) [nM] | Ratio Ki (Homo sapiens [2]) | Ratio Ki (Homo sapiens [3]) |
| --- | --- | --- | --- | --- | --- | --- | --- |
| O=c1[nH]c2nc(-c3cnn(Cc4cc(-c5ccc(C(F)(F)F)cc5)on4)c3)[nH]c2c(=O)n1CC1CC1 | > 600 | > 5000 | > 6000 | > 9000 | 15 | > 300 | > 400 |
| CCCn1c(=O)c2[nH]c(-c3cnn(Cc4ccccc4)c3)nc2n(CCC)c1=O | 16 |  |  |  |  | 26 | 7 |
| CCCn1c(=O)c2[nH]c(-c3cnn(Cc4cc(-c5ccccc5)on4)c3)nc2n(CCC)c1=O | 130 |  |  |  |  | 30 | 110 |
| CCCn1c(=O)[nH]c2nc(-c3cnn(Cc4cc(-c5ccc(Cl)cc5)on4)c3)[nH]c2c1=O |  | > 5000 | > 6000 |  | 170 | > 30 | > 30 |
| CC(C)Cn1c(=O)[nH]c2nc(-c3cnn(Cc4noc(-c5ccc(C(F)(F)F)cc5)n4)c3)[nH]c2c1=O | > 650 | > 5000 | > 6000 | > 9000 | 14 | > 350 | > 400 |
| CCCn1c(=O)c2[nH]c(-c3cnn(Cc4cccc(F)c4)c3)nc2n(CCC)c1=O | 4 |  |  | 58 |  | 18 | 13 |
| CCCn1c(=O)[nH]c2nc(-c3cnn(Cc4noc(-c5ccccc5)n4)c3)[nH]c2c1=O | > 600 | > 5000 | 3500 | > 9000 | 15 | > 300 | 200 |
| CCCn1c(=O)c2[nH]c(-c3cnn(Cc4noc(-c5ccccc5)n4)c3)nc2n(CCC)c1=O | 30 |  |  |  |  | 85 | 50 |
| CCCn1c(=O)[nH]c2nc(-c3cnn(Cc4cccc(F)c4)c3)[nH]c2c1=O | 15 | 1730 | 1800 | 160 | 11 | 160 | 160 |
| CCCn1c(=O)[nH]c2nc(-c3cnn(Cc4noc(-c5ccc(Cl)cc5)n4)c3)[nH]c2c1=O | > 1280 | > 5000 | > 6000 | > 9000 | 7 | > 700 | > 850 |
| CCn1c(=O)[nH]c2nc(-c3cnn(Cc4cccc(C(F)(F)F)c4)c3)[nH]c2c1=O | > 1500 | > 5000 | > 6000 | > 9000 | 6 | > 830 | > 1000 |
| CCCCn1c(=O)[nH]c(=O)c2[nH]c(-c3cnn(Cc4ccccc4)c3)nc21 |  |  |  |  | > 6000 |  |  |
| CC(C)Cn1c(=O)[nH]c2nc(-c3cnn(Cc4cc(-c5ccccc5)on4)c3)[nH]c2c1=O | > 750 | > 5000 | > 6000 | > 9000 | 12 | > 410 | > 500 |
| O=c1[nH]c2nc(-c3cnn(Cc4noc(-c5ccc(C(F)(F)F)cc5)n4)c3)[nH]c2c(=O)n1CC1CC1 | > 700 | > 5000 | > 6000 | > 9000 | 13 | > 380 | > 460 |
| CCCCn1c(=O)[nH]c2nc(-c3cnn(Cc4cccc(F)c4)c3)[nH]c2c1=O | 15 | > 5000 | 4200 | 270 | 18 | > 280 | 230 |
| CCCCn1c(=O)[nH]c2nc(-c3cnn(Cc4cccc(C(F)(F)F)c4)c3)[nH]c2c1=O | > 300 | > 5000 | > 6000 | > 9000 | 30 | > 170 | > 200 |
| CC(C)Cn1c(=O)[nH]c2nc(-c3cnn(Cc4cccc(C(F)(F)F)c4)c3)[nH]c2c1=O | > 320 | > 5000 | > 6000 | > 9000 | 28 | > 180 | > 210 |
| CCCn1c(=O)[nH]c2nc(-c3cnn(Cc4cc(-c5ccccc5)on4)c3)[nH]c2c1=O | > 400 | > 5000 | > 6000 | > 9000 | 22 | > 230 | > 270 |
| CCCn1c(=O)c2[nH]c(-c3cnn(Cc4cccc(C(F)(F)F)c4)c3)nc2n(CCC)c1=O | 10 |  | 160 | 140 |  | 27 | 12 |
| CCCCn1c(=O)[nH]c2nc(-c3cnn(Cc4noc(-c5ccc(Cl)cc5)n4)c3)[nH]c2c1=O | > 400 | > 5000 | > 6000 | > 9000 | 23 | > 210 | > 260 |
| CCCn1c(=O)[nH]c2nc(-c3cnn(Cc4noc(-c5ccc(C(F)(F)F)cc5)n4)c3)[nH]c2c1=O | > 600 | > 5000 | 1400 | > 9000 | 15 | > 300 | 90 |
| CCCn1c(=O)[nH]c2nc(-c3cnn(Cc4cccc(C(F)(F)F)c4)c3)[nH]c2c1=O | 80 | > 5000 | > 6000 | 700 | 8 | > 620 | > 750 |
| O=c1[nH]c(=O)n(Cc2ccccc2)c2nc(-c3cnn(Cc4ccccc4)c3)[nH]c12 |  |  |  |  | > 6000 |  |  |
